Values after ≈ are worked out from the molar mass of the structure shown.
Assays:
Plasmodium falciparum = assay: Antimalarial activity against multidrug-resistant Plasmodium falciparum K1 by [3H]hypoxanthine uptake; assay type: functional, organism-based
Method in brief: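 Multidrug-resistant P. falciparum K1 tested in vitro by microculture radioisotope technique. IC50 is the concentration giving 50% reduction of parasite growth, measured as [3H]-hypoxanthine uptake, reported in µg/mL.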

[1] = Cytotoxicity against human BC1 cells by SRB assay; assay type: functional, cell-based
Method in brief: (§1)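 Purified compounds tested for cytotoxicity by a colorimetric method on human epidermoid carcinoma KB, human breast cancer BC-1 and African monkey kidney fibroblast Vero cells. Values are IC50 in µg/mL. Ellipticine served as the standard for KB and BC-1.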

[2] = test system: Mycobacterium tuberculosis; assay: Antitubercular activity against Mycobacterium tuberculosis H37Ra by microplate Alamar blue assay; assay type: functional
Method in brief: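 Growth inhibition of M. tuberculosis H37Ra measured by Microplate Alamar Blue Assay; activity reported as MIC in µg/mL.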

Vero = assay: Cytotoxicity against african green monkey Vero cells by SRB assay; assay type: cell-based; conditions: Chlorocebus sabaeus; method in brief: as §1
KB = assay: Cytotoxicity against human KB cells by SRB assay; assay type: functional, cell-based; method in brief: as §1

For `C[C@@H]1CC[C@H]2[C@@H](C)C(=O)O[C@@H]3O[C@@]4(C)CC[C@@H]1[C@]32OO4` [ARTEMISININ], the IC50 (Plasmodium falciparum) was 0.0011 µg/mL (≈ 0.0039 µM).

With `C[C@@H]1CC(O)=C2C(=O)c3c(O)ccc(-c4ccc(O)c5c4O[C@@]4(CO)C(=C(O)C[C@@H](C)[C@H]4O)C5=O)c3O[C@]2(CO)[C@@H]1O` [DEACETYLPHOMOXANTHONE A] the IC50 (Plasmodium falciparum) was greater than 20 µg/mL, the IC50 [1] was greater than 20 µg/mL and the MIC [2] was greater than 200 µg/mL. The IC50 (Vero) was greater than 50 µg/mL and the IC50 (KB) was greater than 20 µg/mL.

For `Cc1c2ccncc2c(C)c2c1[nH]c1ccccc12` [ELLIPTECINE], the IC50 [1] was 0.6 µg/mL (≈ 2.44 µM) and the IC50 (KB) was 0.46 µg/mL (≈ 1.87 µM).

`NNC(=O)c1ccncc1` [ISONIAZID] gave an MIC [2] of 0.05 µg/mL (≈ 0.365 µM).

`NC[C@H]1O[C@H](O[C@H]2[C@H](O)[C@@H](O[C@H]3O[C@H](CO)[C@@H](O)[C@H](N)[C@H]3O)[C@H](N)C[C@@H]2N)[C@H](O)[C@@H](O)[C@@H]1O.O=S(=O)(O)O` [KANAMYCIN SULFATE] showed an MIC [2] of 2.5 µg/mL.

`CC(=O)OC[C@]12Oc3c(-c4ccc(O)c5c4O[C@@]4(COC(C)=O)C(=C(O)C[C@@H](C)[C@H]4OC(C)=O)C5=O)ccc(O)c3C(=O)C1=C(O)C[C@@H](C)[C@H]2OC(C)=O` [PHOMOXANTHONE A] showed an IC50 (Plasmodium falciparum) of 0.11 µg/mL (≈ 0.147 µM), an IC50 [1] of 0.51 µg/mL (≈ 0.679 µM) and an MIC [2] of 0.5 µg/mL (≈ 0.666 µM). It also gave an IC50 (Vero) of 1.4 µg/mL (≈ 1.86 µM) and an IC50 (KB) of 0.99 µg/mL (≈ 1.32 µM).

For `CC(=O)OC[C@]12Oc3ccc(-c4ccc(O)c5c4O[C@@]4(COC(C)=O)C(=C(O)C[C@@H](C)[C@H]4OC(C)=O)C5=O)c(O)c3C(=O)C1=C(O)C[C@@H](C)[C@H]2OC(C)=O` [PHOMOXANTHONE B], the IC50 (Plasmodium falciparum) was 0.33 µg/mL (≈ 0.44 µM), the IC50 [1] was 0.7 µg/mL (≈ 0.932 µM) and the MIC [2] was 6.25 µg/mL (≈ 8.33 µM). The IC50 (Vero) was 1.8 µg/mL (≈ 2.4 µM) and the IC50 (KB) was 4.1 µg/mL (≈ 5.46 µM).

— ChEMBL document CHEMBL1155742, “Phomoxanthones A and B, novel xanthone dimers from the endophytic fungus Phomopsis species” (J Nat Prod, 2001)
